Published values pooled from the literature.
Protocols differ between the studies behind these lines.
Target: Calcium/calmodulin-dependent protein kinase type 1G (CAMK1G, Homo sapiens, UniProt Q96NX5)

COc1cnc(Nc2cccc(S(N)(=O)=O)c2)nc1N1CCN(c2ccccc2)CC1 gave a remaining binding of 86% (binding; competition with immobilised ligand; 1 µM).
The remaining binding of Cc1cnc(Nc2ccc(C(=O)N3CCC(N4CCCC4)CC3)cc2)nc1-c1cc2ccccc2s1 is reported as 68% (binding; competition with immobilised ligand; 1 µM).
With CCC(=N\O)/C(C)=C/c1ccc(F)cc1 the remaining binding was 97% (cell-free assay; competition with immobilised ligand; 1 µM).
O=C(c1ccc(Nc2ncc(Cl)c(-c3cc4ccccc4s3)n2)cc1)N1CCC(N2CCCC2)CC1 gave a remaining binding of 82% (binding; competition with immobilised ligand; 1 µM).
The remaining binding of CN(C)c1ncc(F)c(-c2cnn3ncccc23)n1 is reported as 96% (binding; competition with immobilised ligand; 1 µM).
C[C@@]1(Cc2ccc(C#N)cc2)C(=O)N(c2cc(Cl)cc(Cl)c2)c2ncc(C(=O)NC3(c4nc(C5CCC5)no4)CC3)n21 has a remaining binding of 100% (cell-free assay; competition with immobilised ligand; 1 µM).
O=C(NCCCN1CCOCC1)c1ccc(Nc2nccc(-c3cc4ccccc4s3)n2)cc1 has a remaining binding of 98% (binding; competition with immobilised ligand; 1 µM).
For COc1cnc(Nc2cccc(S(N)(=O)=O)c2)nc1N1CCN(c2ccccc2)C(=O)C1, the remaining binding was 100% (binding; competition with immobilised ligand; 1 µM).
C[C@H]1CCN(c2nccc(-c3cnn4ncccc34)n2)C1 has a remaining binding of 97% (binding; 1 µM).
With COCCOc1nc(-c2ccc(Cl)nc2)nc2c1CN(C(=O)c1ncn3ccccc13)CC2 the remaining binding was 100% (cell-free assay; competition with immobilised ligand; 0.1 µM).
With CCN1CCN(Cc2ccc(C(=O)Nc3ccc(C)c(Oc4ccc5c(c4)CC(=O)N5)c3)cc2C(F)(F)F)CC1 the remaining binding was 94% (binding; competition with immobilised ligand; 1 µM).
CN(c1nccc(-c2cnn3ncccc23)n1)C1CC1 gave a remaining binding of 100% (binding; 1 µM).
The remaining binding of O=C(N1CCS(=O)(=O)CC1)N1C[C@H](c2ccc(OC(F)(F)F)cc2)C[C@H](c2nc(C3CC3)no2)C1 is reported as 100% (cell-free assay; competition with immobilised ligand; 1 µM).
O=C(Nc1c[nH]nc1C(=O)NC1CCNCC1)c1cc(F)cc(F)c1 gave a remaining binding of 83% (binding; competition with immobilised ligand; 1 µM).
CN(CCCC(F)(F)F)c1nccc(-c2cnn3ncccc23)n1 has a remaining binding of 100% (binding; 1 µM).
For FC(F)(F)Oc1cccc(-c2cnc3ccc(-c4ccncc4)nn23)c1, the remaining binding was 73% (cell-free assay; competition with immobilised ligand; 5 µM).
For N[C@@H]1CCN(c2nccc(-c3cnn4ncccc34)n2)C1, the remaining binding was 100% (binding; 1 µM).
C=CC(=O)N1CCC(C(=O)NCC(=O)N2CCN(c3nc(-c4cnc(N)nc4C(F)F)nc(N4CCOCC4)n3)CC2)CC1 gave a remaining binding of 100% (binding; competition with immobilised ligand; 1 µM).
CNCc1ccccc1-c1csc([C@H](C)Nc2nc(C)nc3cc(OC)c(OC)cc23)c1 gave a remaining binding of 96% (cell-free assay; competition with immobilised ligand; 1 µM).
The remaining binding of CN(C)c1nccc(-c2cnc3ncccn23)n1 is reported as 100% (binding; 1 µM).
COc1cc(-c2cn(C3CCc4ccccc4N(CC(F)(F)F)C3=O)nn2)ccc1-n1ccc(C)n1 (stereo not shown) has a remaining binding of 100% (cell-free assay; competition with immobilised ligand; 1 µM).
The remaining binding of COc1ccnn2ncc(-c3ccnc(N(C)C)n3)c12 is reported as 100% (binding; 1 µM).
